Bioassay records: PubChem BioAssay, Broad Institute
Cneo AK release: Cryptococcus neoformans lysis via adenylate kinase release; 0.2% of 360,000 active; C. neoformans lysis, adenylate kinase release luminescence, 4 h; normalised: neutral wells 0, clomiphene wells 100; AID 651654; lysis activity, % at 15 µM;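 active means mean lysis activity across replicates of at least 80%, whatever share of replicates individually reach that level; inactive means mean lysis activity below 80%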
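Test system: log-phase Cryptococcus neoformans yeast cells; Quantity: yeast cell density of 5 × 10^6 cells/mL; Buffer or medium: YPD; Doses: single compound concentration per well; Timing: 4 h at 37 °C static, read 1 h later; Measured by: AK luminescence; Read-out basis: lysis from increased AK signal; Control set: Clomiphene as positive control.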
dFosB activator: activators of mouse delta FosB homodimer | P13346 | purified delta FosB, TAMRA-CDK5 oligo fluorescence polarization; percent of positive-control signal above neutral wells | 0.99% of 340,000 active | AID 493131 | activation, % at 25 µM;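 active means mean activation above about 17%, with every replicate also reaching it, limit read from the data, passing the limit was not always enough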
INS-1E GSIS act: GLuc luminescence reporter in INS-1E cells, primary screen for activators of glucose-dependent secretion of insulin | INS-1E GLuc reporter insulin secretion, 2-3 h | activation, % at 16.6 µM | 0.61% of 370,000 active;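 active means lowest replicate activation of at least 40%, so every replicate reaches that level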
CDK5 inh: CDK5/p35 (human) kinase inhibition; Q00535+Q15078; Recombinant CDK5/p35, ADP-Glo luminescence, 60 min; inhibition, % at 10 µM; 0.01% of 330,000 active;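 active means highest replicate inhibition of at least 50% and at least 75% of replicates reaching 50%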
Target sequence (Q00535 whole entry, looked up): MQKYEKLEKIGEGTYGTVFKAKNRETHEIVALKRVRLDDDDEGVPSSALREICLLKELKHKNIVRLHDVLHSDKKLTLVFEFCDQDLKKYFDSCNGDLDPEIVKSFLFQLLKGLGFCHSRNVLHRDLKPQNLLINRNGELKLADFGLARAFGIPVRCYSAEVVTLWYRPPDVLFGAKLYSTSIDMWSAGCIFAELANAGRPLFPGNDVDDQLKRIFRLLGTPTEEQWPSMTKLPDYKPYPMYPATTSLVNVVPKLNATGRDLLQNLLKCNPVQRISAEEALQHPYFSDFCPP
Target sequence (Q15078 whole entry, looked up): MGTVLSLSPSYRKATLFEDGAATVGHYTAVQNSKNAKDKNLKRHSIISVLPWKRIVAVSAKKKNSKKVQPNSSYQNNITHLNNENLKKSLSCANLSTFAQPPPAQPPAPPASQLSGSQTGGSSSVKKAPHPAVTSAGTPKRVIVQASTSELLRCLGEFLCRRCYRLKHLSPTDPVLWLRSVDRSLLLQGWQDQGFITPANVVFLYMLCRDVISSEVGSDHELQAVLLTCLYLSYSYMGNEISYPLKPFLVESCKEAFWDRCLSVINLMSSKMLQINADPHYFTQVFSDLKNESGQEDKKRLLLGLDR
Env fusion inh: blocks HIV Env-driven cell-cell fusion. inhibition, % at 12.3 µM. HeLa-JRFL Env/CEM21 cell fusion, luciferase. 1.1% of 360,000 active;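 active means mean replicate inhibition score of at least 50 and every replicate individually at or above 50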
PAX8 inh HTS: PAX8 transcriptional activity inhibition | inhibition, % at 12.6 µM | RMG-I TPO-luciferase reporter, SteadyGlo, 24 h | AID 652154 | 1.2% of 360,000 active;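 active means mean replicate inhibition at least 60% with every replicate also reaching 60%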;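 further: luciferase light reporting Pax8 driven TPO promoter activity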
Numbers stand for hits; i = inactive; ? = inconclusive; nt = no result given; ! = repeats disagree; [ ] = remark or other dose. Sampled rows, rich in hits. Any-hit rate of the full collection: about 2.9%.

SMILES	Cneo AK release	dFosB activator	INS-1E GSIS act	CDK5 inh	Env fusion inh	PAX8 inh HTS
O=C(C1CCC1)N1CC(=O)N2[C@H](C1)[C@H](c1ccc(C#CCc3ccccc3)cc1)[C@@H]2CO	nt	nt	i	nt	nt	i
COc1cc(NC(=O)c2cc3ccccc3cc2O)c(OC)cc1Cl	i	i	i	i	i	72
CN(C(=O)COc1ccccc1)C1CCS(=O)(=O)C1 (configuration not stated)	nt	i	i	i	i	i
Cc1cc(C)cc(NC(=O)CC2Oc3ccc(C)cc3NC2=O)c1 (configuration not stated)	i	32.2	i	i	i	i
COCC#Cc1cnc2c(c1)C(=O)N([C@@H](C)CO)C[C@H](C)[C@@H](CN(C)Cc1ccc(F)cc1)O2	i	nt	i	nt	i	nt
C[C@H]1CCCCO[C@H](CN(C)S(=O)(=O)c2ccc(Cl)cc2)[C@@H](C)CN([C@@H](C)CO)C(=O)c2cc(NS(=O)(=O)c3cccs3)ccc2O1	89	nt	i	nt	i	68
C[C@H](CO)N1C[C@H](C)[C@H](CN(C)CC2CC2)Oc2cc(C#Cc3ccccc3)ccc2S1(=O)=O	i	nt	i	nt	i	nt
CCCN(C)C[C@@H]1Oc2cc(-c3ccccc3F)ccc2S(=O)(=O)N([C@@H](C)CO)C[C@@H]1C	i	nt	i	nt	i	nt
CC(=O)Nc1ccc(NC(=O)Cn2c(-c3ccc(F)cc3)cnc2SCC(=O)Nc2c(C)cccc2C)cc1	i	64	nt	i	i	i
Oc1ccc(CN2CCC(Cc3ccccc3)CC2)c2cccnc12	nt	nt	i	nt	i	76
COc1ccccc1CC(Cc1nc2ccccc2[nH]1)c1nc2ccccc2[nH]1 (configuration not stated)	nt	i	i	i	i	i
Cc1noc(C)c1S(=O)(=O)Nc1ccc2c(c1)C(=O)N([C@@H](C)CO)C[C@H](C)[C@H](CN(C)S(=O)(=O)c1ccc(Cl)cc1)OCCCC[C@H](C)O2	i	nt	i	nt	i	i
C[C@H]1CN([C@@H](C)CO)C(=O)c2cc(C3=CCCC3)cnc2O[C@H]1CN(C)C(=O)CN1CCOCC1	i	nt	i	nt	i	i
CC1CCc2nc(N)c(C#N)c(-c3ccncc3)c2C1 (configuration not stated)	i	i	78	i	i	nt
COC(=O)[C@@H]1[C@@H](CO)[C@@H]2Cn3c(ccc(-c4cccc(F)c4)c3=O)[C@@H]2N1CC1CCCC1	i	nt	i	nt	nt	64.0
COc1ccc(-c2cc3nc(C)n(N)c(=O)c3s2)cc1	i	i	i	i	84.0	86.1
COc1ccc(C)cc1NC(=O)Nc1cccc(C)c1	nt	i	i	i	i	i
COc1ccc(S(=O)(=O)N(C)C[C@@H]2Oc3ccc(NC(=O)Nc4ccc(C(F)(F)F)cc4)cc3CC(=O)N([C@@H](C)CO)C[C@@H]2C)cc1	i	nt	i	nt	i	66
O=C(NCC[C@H]1CC[C@H](NC(=O)C2CCCCC2)[C@H](CO)O1)c1cnccn1	i	nt	i	nt	i	i
COc1cccc(S(=O)(=O)N(C)C[C@@H]2Oc3ncc(C#CC(C)C)cc3C(=O)N([C@H](C)CO)C[C@@H]2C)c1	i	nt	i	nt	i	i
CC1(C)CC[C@]2(C(=O)O)CC[C@]3(C)C(=CC[C@@H]4[C@@]5(C)CC[C@H](O[C@@H]6O[C@H](C(=O)O)[C@@H](O)[C@H](O[C@@H]7OC[C@H](O)[C@H](O)[C@H]7O)[C@H]6O)C(C)(C)[C@@H]5CC[C@]43C)[C@@H]2C1	i	i	200	i	i	101
Oc1c(C(Nc2nccs2)c2ccc(C(F)(F)F)cc2)ccc2cccnc12 (configuration not stated)	nt	i	i	i	i	85.0
Cc1nc2cc(-c3ccccc3)sc2c(=O)n1N	nt	i	i	i	64.4	75.5
C[C@@H]1CN([C@H](C)CO)C(=O)c2cccc(NC(=O)Nc3ccc4c(c3)OCO4)c2O[C@@H]1CN(C)S(=O)(=O)c1ccccc1	i	nt	i	nt	i	i
Nc1nc(SCc2nc3scc(-c4ccccc4)c3c(=O)[nH]2)n[nH]1	i	i	55	i	nt	nt
SMILES	Cneo AK release	dFosB activator	INS-1E GSIS act	CDK5 inh	Env fusion inh	PAX8 inh HTS
O=C(CN1C(=O)/C(=C/c2ccc(Cl)cc2)SC1=S)NC1C=CS(=O)(=O)C1 (configuration not stated)	i	23	i	i	i	i
Cc1cc(CN(C)Cc2ccc(OCC(O)CN(C)Cc3ccccc3)cc2)on1 (configuration not stated)	i	i	i	i	i	i
C[C@H]1CN([C@@H](C)CO)C(=O)c2cc(C3=CCCC3)cnc2O[C@@H]1CN(C)C(=O)CN1CCOCC1	i	nt	i	nt	i	i
Cc1noc(C)c1S(=O)(=O)N(C)C[C@H]1OCCCC[C@H](C)Oc2ccc(NC(=O)Nc3ccc4c(c3)OCO4)cc2C(=O)N([C@@H](C)CO)C[C@@H]1C	i	nt	i	nt	60[16.7 µM]	i
O=C(c1ccncc1)N1CCN(c2cc(-c3ccccc3)nc3cc(-c4cccc(Cl)c4)nn23)CC1	i	nt	i	nt	?	68
O=C1[C@H]2[C@@H](c3ccc(F)cc3)N3C(=O)N(c4cccc(Br)c4)C(=O)[C@@]3(Cc3ccc(Cl)cc3)[C@H]2C(=O)N1C1CCCCC1	i	i	i	i	59	i
O=C(/C=C/c1cccs1)NC(=S)NNC(=O)c1ccccc1O	nt	i	i	i	?	89.2
